Measured values collected from several papers.
Each line is one published result; the experiments were not run side by side.
Target: Homeodomain-interacting protein kinase 4 (HIPK4, Homo sapiens, UniProt Q8NE63)
One construct used (Q8NE63 1-616): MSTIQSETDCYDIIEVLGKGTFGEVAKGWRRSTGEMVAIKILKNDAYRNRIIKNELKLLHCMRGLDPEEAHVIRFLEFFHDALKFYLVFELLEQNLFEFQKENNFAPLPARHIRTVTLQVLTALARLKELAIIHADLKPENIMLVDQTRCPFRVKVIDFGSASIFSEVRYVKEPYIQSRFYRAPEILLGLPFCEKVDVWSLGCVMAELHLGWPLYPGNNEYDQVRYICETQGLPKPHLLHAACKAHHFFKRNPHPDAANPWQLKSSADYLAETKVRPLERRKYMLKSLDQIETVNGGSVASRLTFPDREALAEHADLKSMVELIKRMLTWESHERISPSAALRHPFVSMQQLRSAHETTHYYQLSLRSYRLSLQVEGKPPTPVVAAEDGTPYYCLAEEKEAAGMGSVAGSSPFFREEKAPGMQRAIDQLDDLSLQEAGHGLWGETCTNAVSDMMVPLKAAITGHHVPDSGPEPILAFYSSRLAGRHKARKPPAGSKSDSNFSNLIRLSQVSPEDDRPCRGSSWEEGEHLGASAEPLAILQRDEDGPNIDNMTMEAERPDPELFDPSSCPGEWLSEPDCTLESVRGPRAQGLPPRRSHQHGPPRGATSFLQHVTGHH

With `C[C@H]1CC[C@H](n2c3cnccc3c3cnc(Nc4ccc5c(n4)CCN(C(=O)CO)C5)nc32)CC1` the remaining binding was 56% (binding; competition with immobilised ligand; 1 µM).
The remaining binding of `CCCCC(=O)Nc1ccc(-c2ccc3ncn(CCC)c(=O)c3c2)cn1` is reported as 66% (binding; competition with immobilised ligand; 0.5 µM).
`CN1CCN(C(=O)c2ccc(NC(=O)Nc3ccc(N(C)c4ccnc(Nc5ccc(CS(C)(=O)=O)cc5)n4)cc3)cc2)CC1` has a remaining binding of 74% (binding; competition with immobilised ligand; 1 µM).
`CO[C@@H]1[C@H](N(C)C(=O)c2ccccc2)C[C@H]2O[C@]1(C)n1c3ccccc3c3c4c(c5c6ccccc6n2c5c31)C(=O)NC4` gave an inhibition of 23% (enzyme activity; inhibitor; 1 µM).
`C1=C/COCc2cc(ccc2OCCN2CCCC2)Nc2nccc(n2)-c2cccc(c2)COC/1` gave a remaining binding of 2.3% (binding; 0.1 µM).
For `C#Cc1cc(-c2cc(Nc3nc(N[C@@H](C)c4ccc(F)cn4)ncc3Cl)n[nH]2)ccc1C=O`, the inhibition was 4.92% (enzyme activity; inhibitor; 0.2 µM).
For `CC#CC(=O)N1CCC[C@H]1c1nc(-c2ccc(C(=O)Nc3ccccn3)cc2)c2c(N)nccn12`, the inhibition was 0% (enzyme activity; inhibitor; 1 µM).
For `CC(C)S(=O)(=O)c1ccc2nccc(Nc3ccc4sc(C5CCCC5)nc4c3)c2c1`, the activity vs control was 98% (enzyme activity; inhibitor; 1 µM).
